In article PMC3705663 (The Indian Journal of Medical Research, 2013):

Legend:
[1] = test system: HIV-1 NL4.3; experiment: Inhibition of HIV infection in TZM-bl cells-based assay; type: cell-based
How it was run: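 TZM-bl cells (HeLa-derived, CD4/CCR5/CXCR4, LTR-driven luciferase) were seeded at 4 × 10^4/well overnight. HIV-1 NL4.3 (MOI 0.05) was pretreated with test compound for 1 h at 37°C, added to cells in duplicate for 4 h, then washed off with cold PBS. Cells were cultured 48 h in fresh medium with compound, lysed by freeze-thaw and read for luciferase. AZT served as positive control. % inhibition was taken versus untreated infected cells; IC50 by nonlinear fit.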

[2] = test system: HIV-1 NL4.3; experiment: Inhibition of HIV infection in CEM-GFP cells-based assay; type: cell-based
How it was run: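 CEM-GFP cells (CD4+ T-lymphocytic line, GFP under HIV-1 LTR) were infected with HIV-1 NL4.3 at MOI 0.05. They were then plated at 2.0 × 10^5/well with varying test compound concentrations for up to 8 days. AZT served as positive control and solvents as negative controls. Cell lysates were read for GFP fluorescence (ex 485/em 520 nm). % inhibition was taken versus untreated infected cells, and IC50 was obtained by nonlinear curve fitting.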

[3] = target: HIV-1 protease (Human immunodeficiency virus type 1 group M subtype B, UniProt P04585); experiment: Protease assay; type: biochemical; settings: reference control saquinavir 1 μM
How it was run: (§1)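 Enzyme inhibition was measured with a commercial kit for each enzyme, following the manufacturer's instructions. Inhibition values are mean ± SEM of three independent experiments.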

[4] = target: HIV-1 integrase (Human immunodeficiency virus type 1 group M subtype B, UniProt P04585); experiment: Integrase assay; type: biochemical; settings: tested upto 50 μg/ml; positive control sodium azide; data not shown
How it was run: as §1

[5] = test system: HIV integrase; settings: previous study; cited from earlier work
[6] = test system: HIV; settings: from other plant sources; cited from earlier work
[7] = target: HIV-1 RT (Human immunodeficiency virus type 1 group M subtype B, UniProt P04585); experiment: Reverse transcriptase assay; type: biochemical; settings: reference control nevirapine 1 μM
How it was run: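 HIV-1 reverse transcriptase inhibition was measured with a commercial RT assay kit following the manufacturer's protocol. Data are mean ± SEM of three independent experiments.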

With `O=c1oc2c(O)c(O)cc3c(=O)oc4c(O)c(O)cc1c4c23` [Ellagic acid (G), ellagic acid] the “anti-HIV activity (in words)” value [1] was “consistent anti-HIV activity”, the “anti-HIV activity (in words)” value [2] was “consistent anti-HIV activity” and the “inhibition of HIV-1 protease activity (in words)” value ([3]; listed as ellagic acid) was “inhibited the HIV-1 protease activity”. For the same compound, the “inhibition of HIV-1 protease activity (in words)” value ([3]; listed as ellagic acid (compound G)) was “dose-dependent inhibition”, the “inhibition of HIV-1 integrase activity (in words)” value [4] was “did not show any significant inhibition” and the “HIV integrase inhibitory activity (in words)” value [5] was “shown to have HIV integrase inhibitory activity”. For the same compound, the “anti-HIV activity (in words)” value [6] was “reported for their anti-HIV activity”.

For `O=C(O)c1cc(O)c(O)c(O)c1` [Gallic acid (F), gallic acid], the “anti-HIV activity (in words)” value [1] was “potent anti-HIV activity”, the “anti-HIV activity (in words)” value [2] was “potent anti-HIV activity” and the “inhibition of HIV-1 RT activity (in words)” value [7] was “dose dependent inhibition”. For the same compound, the “inhibition of HIV-1 integrase activity (in words)” value [4] was “did not show any significant inhibition” and the “anti-HIV activity (in words)” value [6] was “reported for their anti-HIV activity”.

With `C[C@@H]1O[C@@H](OC[C@H]2O[C@@H](Oc3c(-c4ccc(O)c(O)c4)oc4cc(O)cc(O)c4c3=O)[C@H](O)[C@@H](O)[C@@H]2O)[C@H](O)[C@H](O)[C@H]1O` [Rutin (E), rutin] the “anti-HIV activity (in words)” value [1] was “did not show any significant anti-HIV activity” and the “anti-HIV activity (in words)” value [2] was “did not show any significant anti-HIV activity”.
